Measurements of several laboratories.
Lines come from different studies, so protocols differ.
Target: Cytochrome P450 2C19 (CYP2C19, Homo sapiens, UniProt P33261)
Effect on: enzyme activity
Action: inhibitor

SMILES | technique | species | sample | time | pH | IC50
Nc1nc(N)c2nc(CNc3ccc(C(=O)NCCc4ccccc4)cc3)cnc2n1 | luciferase |  |  |  |  | 15.1 µM
COc1ccn2c(Nc3ccccc3F)c(-c3ccncn3)nc2c1 |  |  |  |  |  | 0.93 µM
CC1=CC(=O)C(C(C)C)=CC1=O | fluorescence |  |  |  | pH 7.4 | 3.6 µM
Cc1cc2c(F)c(Oc3ncnn4cc(OC[C@@H](C)O)c(C)c34)ccc2[nH]1 | fluorescence |  |  | 15 min |  | 3.64 µM
CC(CN1c2ccccc2Sc2ccccc21)N(C)C (stereo not drawn) | fluorescence |  |  |  |  | 40.8 µM
COC(=O)C1CCN(C(=O)c2ccc(N(Cc3ccccc3)Cc3cnc4nc(N)nc(N)c4n3)cc2)CC1 | luciferase |  |  |  |  | 0.195 µM
COc1ccc2cc3[n+](cc2c1OC)CCc1cc2c(cc1-3)OCO2 |  |  |  |  |  | > 10 µM
CN(Cc1cnc2nc(N)nc(N)c2n1)c1ccc(C(=O)N2CCCCC2)cc1 | luciferase |  |  |  |  | 16.2 µM
CCC(C)(C)C(=O)O[C@H]1C[C@@H](C)C=C2C=C[C@H](C)[C@H](CC[C@@H](O)C[C@@H](O)CC(=O)O)[C@H]21 | fluorescence |  |  |  |  | > 100 µM
CCOC(=O)C1CCN(C(=O)c2ccc(N(CC)Cc3cnc4nc(N)nc(N)c4n3)cc2)CC1 | luciferase |  |  |  |  | 6.76 µM
COc1ccc2[nH]c([S+]([O-])Cc3ncc(C)c(OC)c3C)nc2c1 (stereo not drawn) |  | human | liver microsomes | 90 min | pH 7.4 | 0.662 µM
COc1ccc2[nH]c([S+]([O-])Cc3ncc(C)c(OC)c3C)nc2c1 (stereo not drawn) | fluorescence |  |  |  |  | 32 µM
